According to ChEMBL document CHEMBL4043099, “Synthesis and biological activity of cyclolinopeptide A analogues modified with γ4-bis(homo-phenylalanine)” (Bioorg Med Chem, 2017):
The source made the active and inactive calls. The calls are words filed in the database; no cut-off is given here.

How the values were obtained:
PBMC [1] = experiment: Immunosuppressive activity in human PBMC assessed as inhibition of PHA-induced cell proliferation at 10 ug/ml after 4 days by MTT assay; assay type: functional, cell-based
Procedure, shortened: (§1)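 PBMC (2×10^5 cells/well) in supplemented RPMI-1640, stimulated with 5 µg/mL PHA, with peptide at 1, 10 or 100 µg/mL. DMSO dilutions as control; no-PHA wells as baseline. Proliferation read by MTT after 4 days of incubation. Data given as mean OD of quadruplicate wells ± SE.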

[2] = biological target: T1, Prostaglandin G/H synthase 2 (Homo sapiens) (UniProt P35354); experiment: Inhibition of human recombinant COX-2 assessed as PGE2 formation at 100 pg/ml (reference value: 1072 ng/ml)
T1 sequence (whole entry): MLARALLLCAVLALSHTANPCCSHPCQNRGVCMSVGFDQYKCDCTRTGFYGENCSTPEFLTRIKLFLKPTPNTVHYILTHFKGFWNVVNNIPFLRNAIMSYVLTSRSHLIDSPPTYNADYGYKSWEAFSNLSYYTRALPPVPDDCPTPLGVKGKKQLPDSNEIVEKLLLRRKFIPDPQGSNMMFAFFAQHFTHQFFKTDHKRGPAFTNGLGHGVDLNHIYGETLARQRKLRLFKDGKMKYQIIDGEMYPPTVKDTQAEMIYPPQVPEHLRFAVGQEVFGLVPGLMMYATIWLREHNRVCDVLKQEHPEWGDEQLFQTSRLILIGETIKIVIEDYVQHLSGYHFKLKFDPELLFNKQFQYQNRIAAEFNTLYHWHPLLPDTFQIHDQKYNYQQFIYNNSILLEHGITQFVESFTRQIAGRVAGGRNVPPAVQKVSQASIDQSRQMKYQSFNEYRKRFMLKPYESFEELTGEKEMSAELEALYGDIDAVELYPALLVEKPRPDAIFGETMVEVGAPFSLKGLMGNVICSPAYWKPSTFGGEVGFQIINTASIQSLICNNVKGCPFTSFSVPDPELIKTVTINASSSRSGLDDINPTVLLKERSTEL

Jurkat [3] = experiment: Induction of DNA fragmentation in human Jurkat cells at 10 ug/ml after 24 hrs by agarose gel electrophoresis; assay type: functional, cell-based
Procedure, shortened: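 Jurkat cells treated 24 h with 10 µg/mL peptide versus DMSO. About 2×10^6 cells lysed overnight at 37 C in Tris-HCl pH 8.5 with EDTA, 5% SDS and proteinase K. Lysates heat-inactivated, RNase-treated, DNA precipitated with isopropanol and ethanol-washed. Fragmentation assessed by gel electrophoresis.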

A-431 = experiment: Cytotoxicity against human A431 cells at 25 ug/ml; assay type: functional, cell-based
[4] = biological target: T2, Prostaglandin G/H synthase 1 (Ovis aries) (UniProt P05979); experiment: Inhibition of ovine COX-1 assessed as PGE2 formation at 100 pg/ml (reference value: 981 ng/ml)
T2 sequence (whole entry): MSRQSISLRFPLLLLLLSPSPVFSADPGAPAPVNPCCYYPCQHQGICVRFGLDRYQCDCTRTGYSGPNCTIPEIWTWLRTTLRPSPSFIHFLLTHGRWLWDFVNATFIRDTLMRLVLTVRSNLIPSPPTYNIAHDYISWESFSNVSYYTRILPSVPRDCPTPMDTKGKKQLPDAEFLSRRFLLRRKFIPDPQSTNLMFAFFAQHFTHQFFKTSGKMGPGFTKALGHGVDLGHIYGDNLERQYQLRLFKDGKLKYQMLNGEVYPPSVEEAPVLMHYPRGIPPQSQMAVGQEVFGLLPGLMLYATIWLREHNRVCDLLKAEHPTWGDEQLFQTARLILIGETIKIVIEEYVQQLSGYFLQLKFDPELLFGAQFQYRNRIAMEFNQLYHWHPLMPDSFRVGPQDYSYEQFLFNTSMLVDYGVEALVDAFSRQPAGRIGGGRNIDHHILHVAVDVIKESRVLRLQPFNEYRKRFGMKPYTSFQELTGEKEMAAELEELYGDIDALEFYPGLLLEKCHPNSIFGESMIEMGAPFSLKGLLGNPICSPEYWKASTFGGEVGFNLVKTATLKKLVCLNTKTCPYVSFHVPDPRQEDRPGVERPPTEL

Jurkat [5] = experiment: Inhibition of apoptosis in human Jurkat cells assessed as caspase-8 expression relative to beta-actin at 10 ug/ml after 24 hrs by RT-PCR analysis; assay type: functional
Procedure, shortened: (§2)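 Jurkat cells (10^6/mL) exposed to 10 µg/mL peptide for 24 h (described as overnight in methods), with DMSO control. Total RNA extracted with TRIzol. Caspase-3, -8 and -9 transcripts measured by SYBR qPCR: 95 C for 5 min, then 35 cycles of 95 C for 30 s and 60 C for 45 s. Values given in arbitrary units relative to β-actin.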

[6] = biological target: T1, Prostaglandin G/H synthase 2 (Homo sapiens); experiment: Inhibition of human recombinant COX-2 assessed as PGE2 formation at 5000 pg/ml (reference value: 1072 ng/ml)
[7] = biological target: T2, Prostaglandin G/H synthase 1 (Ovis aries); experiment: Inhibition of ovine COX-1 assessed as PGE2 formation at 1000 pg/ml (reference value: 981 ng/ml)
Jurkat [8] = experiment: Inhibition of apoptosis in human Jurkat cells assessed as caspase-9 expression relative to beta actin at 10 ug/ml after 24 hrs by RT-PCR analysis; assay type: functional; procedure, shortened: as §2
PBMC [9] = experiment: Cytotoxicity against human PBMC assessed as reduction in cell viability at 10 ug/ml after 24 hrs by MTT assay; assay type: cell-based
Procedure, shortened: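 Single-donor PBMC isolated on LSM, resuspended in RPMI-1640 with 10% FCS, L-glutamine, pyruvate, 2-mercaptoethanol and antibiotics. Cells plated at 3×10^5 per well and cultured 24 h with peptide at 1, 10 or 100 µg/mL. Survival read by MTT and expressed as % viable cells versus matched DMSO controls.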

PBMC [10] = experiment: Anti-inflammatory activity in human PBMC assessed as inhibition of LPS-induced TNFalpha production at 10 ug/ml after overnight incubation by immunoassay; assay type: functional
Procedure, shortened: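 Diluted venous blood from a single donor (10× in RPMI-1640), 1 mL cultures, stimulated with 1 µg/mL LPS from E. coli O:111:B4. Peptides added at 1 and 10 µg/mL from DMSO stock (5 mg/200 µL) diluted in RPMI-1640. DMSO dilutions served as 100% controls. Overnight incubation, then supernatants frozen at -20 C and TNF-α measured by ELISA.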

Jurkat [11] = experiment: Inhibition of apoptosis in human Jurkat cells assessed as caspase-3 expression relative to beta-actin at 10 ug/ml after 24 hrs by RT-PCR analysis; assay type: functional; procedure, shortened: as §2
HT-29 = experiment: Cytotoxicity against human HT-29 cells at 25 ug/ml; assay type: functional, cell-based
PBMC [12] = experiment: Immunosuppressive activity in human PBMC assessed as inhibition of PHA-induced proliferation after 4 days by MTT assay; assay type: functional, cell-based; procedure, shortened: as §1
[13] = biological target: T1, Prostaglandin G/H synthase 2 (Homo sapiens); experiment: Inhibition of human recombinant COX-2 assessed as PGE2 formation at 1000 pg/ml (reference value: 1072 ng/ml)

Activity [2]: 1180 ng/mL
Activity [4]: 1110 ng/mL
Activity [6]: 1230 ng/mL
Activity [7]: 1030 ng/mL
Activity [13]: 1060 ng/mL
Compound: CC[C@H](C)[C@@H]1NC(=O)[C@H](CC(C)C)NC(=O)[C@H](Cc2ccccc2)NC(=O)CC[C@H](Cc2ccccc2)NC(=O)[C@@H]2CCCN2C(=O)[C@@H]2CCCN2C(=O)[C@H](C(C)C)NC(=O)[C@H](CC(C)C)NC(=O)[C@H]([C@@H](C)CC)NC1=O
Activity (PBMC [1]): Active
Activity (Jurkat [3]): Active
Activity (A-431): inactive
fold change (FC) (Jurkat [5]): 0.591
fold change (FC) (Jurkat [8]): 0.538
Activity (PBMC [9]): Non-Toxic
inhibition (PBMC [10]): Active
fold change (FC) (Jurkat [11]): 0
Activity (HT-29): inactive
Activity (PBMC [12]): Dose-dependent effect
